ChEMBL document CHEMBL5260830, “Breakthroughs in neuroactive steroid drug discovery” (Bioorg Med Chem Lett, 2018)
Converted amounts (≈) assume the structure as drawn.

Key:
[1] = Brain concentration in mouse at 10 mg/kg po measured after 30 mins; type: ADME, organism-based; details: read-out: Ct
Outline: (§1)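 Mice were given oral doses of 3, 10 or 30 mg/kg, with a vehicle group. Pentylenetetrazole was used to induce seizures. Percentages of animals with clonic seizure, tonic seizure and death were recorded. Plasma (ng/mL) and brain (ng/g) concentrations were measured in samples collected 30 min after administration.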

[2] = Brain concentration in mouse at 30 mg/kg po measured after 30 mins; type: ADME, organism-based; details: read-out: Ct; outline: as §1
[3] = Plasma concentration in mouse at 30 mg/kg, po measured after 30 mins; type: ADME, organism-based; outline: as §1
[4] = Brain concentration in mouse at 3 mg/kg po measured after 30 mins; type: ADME, organism-based; details: read-out: Ct; outline: as §1
[5] = Plasma concentration in mouse at 3 mg/kg, po measured after 30 mins; type: ADME, organism-based; outline: as §1
[6] = Plasma concentration in mouse at 10 mg/kg, po measured after 30 mins; type: ADME, organism-based; outline: as §1
[7] = system: Mus musculus; assay: Anticonvulsant activity in PTZ induced mouse assessed as reduction in clonic seizure at 10 mg/kg,po (reference value: 100%); type: functional; set-up: scale not given: the % may be the effect or the level left; outline: as §1
[8] = system: Mus musculus; assay: Anticonvulsant activity in PTZ induced mouse assessed as animal death at 3 mg/kg,po (reference value: 80%); type: functional; outline: as §1
[9] = system: Mus musculus; assay: Anticonvulsant activity in PTZ induced mouse assessed as reduction in tonic seizure at 3 mg/kg,po (reference value: 80%); type: functional; set-up: scale not given: the % may be the effect or the level left; outline: as §1
[10] = system: Mus musculus; assay: Anticonvulsant activity in PTZ induced mouse assessed as reduction in clonic seizure at 3 mg/kg,po (reference value: 100%); type: functional; set-up: scale not given: the % may be the effect or the level left; outline: as §1
[11] = system: Rattus norvegicus; assay: Neuroprotective activity against transient middle cerebral artery occlusion induced cerebral infraction Sprague-Dawley rat model assessed as decrease in cerebral infraction volume at 12 mg/kg, ip and measured after 7 days by TTC staining based assay; type: functional; set-up: scale not given: the % may be the effect or the level left; details: time 7 day
[12] = Inhibition of NMDA current in Sprague-Dawley rat Cortical neuron; type: functional, cell-based; details: cortical neurone
[13] = Inhibition of NMDA induced calcium increase in Sprague-Dawley rat Cortical neuron; type: functional, cell-based, Cortical neurone
[14] = organism: Mus musculus; assay: Anticonvulsant activity in 6-Hz induced seizure mouse model assessed as protection against 6-Hz induced seizure; type: functional
Outline: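 Tonic currents recorded from voltage-clamped ([…]) dentate gyrus granule cells of wild-type female mice. Value is fold potentiation of the mean normalized tonic response to 1 µM GABA, from four to eight cells per steroid and concentration. Anticonvulsant ED50 determined in the mouse 6-Hz psychomotor seizure model.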

[15] = target: GABA-A receptor; anion channel (Homo sapiens) (UniProt P14867+P47870+P18507+P28472+P48169+Q99928+Q9UN88+P34903+O00591+O14764+Q8N1C3+P18505+P78334+P47869+P31644+Q16445); assay: Potentiation of NAS mediated GABA (unknown origin) tonic effect assessed as fold potentiation; type: protein-complex assay; details: filed as activator
[16] = target: T1, GABA-A receptor; alpha-1/beta-2/gamma-2 (Homo sapiens, UniProt P14867+P18507+P47870); assay: Positive allosteric modulation of human GABAA alpha1beta2gamma2 receptor expressed in Xenopus laevis oocytes by two-microelectrode voltage-clamp assay; type: cell-based, Oocyte
T1 sequence (P14867 whole entry): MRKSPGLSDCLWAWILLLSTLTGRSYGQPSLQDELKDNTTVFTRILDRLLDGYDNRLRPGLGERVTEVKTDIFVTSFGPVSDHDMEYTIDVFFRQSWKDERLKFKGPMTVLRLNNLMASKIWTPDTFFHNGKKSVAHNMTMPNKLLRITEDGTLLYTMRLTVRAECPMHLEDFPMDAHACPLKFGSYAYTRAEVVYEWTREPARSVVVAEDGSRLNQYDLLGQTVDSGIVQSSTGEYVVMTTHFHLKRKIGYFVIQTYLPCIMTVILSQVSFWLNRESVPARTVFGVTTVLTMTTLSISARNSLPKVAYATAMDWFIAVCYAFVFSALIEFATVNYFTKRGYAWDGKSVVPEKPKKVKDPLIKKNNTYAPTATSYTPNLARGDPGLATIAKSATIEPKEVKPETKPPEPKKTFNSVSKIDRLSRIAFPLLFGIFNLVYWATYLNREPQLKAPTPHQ
T1 sequence (P47870 whole entry): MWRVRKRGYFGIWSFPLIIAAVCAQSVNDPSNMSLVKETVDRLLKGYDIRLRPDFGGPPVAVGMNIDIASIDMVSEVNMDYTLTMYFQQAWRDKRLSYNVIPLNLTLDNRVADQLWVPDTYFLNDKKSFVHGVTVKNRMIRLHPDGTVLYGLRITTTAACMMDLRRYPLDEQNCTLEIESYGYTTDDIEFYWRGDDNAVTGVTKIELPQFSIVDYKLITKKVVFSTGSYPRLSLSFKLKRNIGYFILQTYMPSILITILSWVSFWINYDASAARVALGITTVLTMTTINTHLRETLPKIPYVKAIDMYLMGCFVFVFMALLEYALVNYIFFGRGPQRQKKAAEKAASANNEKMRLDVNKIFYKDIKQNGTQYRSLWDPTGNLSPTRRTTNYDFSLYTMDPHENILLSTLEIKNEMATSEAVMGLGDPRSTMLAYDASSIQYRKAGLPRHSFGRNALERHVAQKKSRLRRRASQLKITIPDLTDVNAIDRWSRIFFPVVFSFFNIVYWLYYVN
T1 sequence (P18507 whole entry): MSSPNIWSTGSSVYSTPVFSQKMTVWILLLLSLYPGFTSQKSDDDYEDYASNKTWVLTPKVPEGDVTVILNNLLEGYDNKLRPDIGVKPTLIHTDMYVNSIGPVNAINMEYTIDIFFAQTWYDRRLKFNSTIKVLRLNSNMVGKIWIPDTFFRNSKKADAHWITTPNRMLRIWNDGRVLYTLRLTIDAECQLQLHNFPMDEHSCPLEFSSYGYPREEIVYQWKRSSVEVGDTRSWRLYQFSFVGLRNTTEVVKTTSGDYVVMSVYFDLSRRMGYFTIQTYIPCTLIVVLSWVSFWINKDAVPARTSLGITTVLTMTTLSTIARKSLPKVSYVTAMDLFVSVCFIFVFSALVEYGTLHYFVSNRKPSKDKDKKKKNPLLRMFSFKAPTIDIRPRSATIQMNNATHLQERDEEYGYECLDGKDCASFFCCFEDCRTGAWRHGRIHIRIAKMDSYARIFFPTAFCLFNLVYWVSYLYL
Outline: (§2)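 PAM activity measured as EC50 in Xenopus oocytes expressing α1β2γ2L or α2β1γ2L GABAA receptors.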

[17] = target: T2, Gamma-aminobutyric acid receptor subunit alpha-2/beta-1/gamma-2 (Homo sapiens, UniProt P18505+P18507+P47869); assay: Positive allosteric modulation of human GABAA alpha2beta1gamma2 receptor expressed in Xenopus laevis oocytes by two-microelectrode voltage-clamp assay; type: cell-based, Oocyte; outline: as §2
T2 sequence (P18507 whole entry): T1 sequence (P18507 whole entry)
T2 sequence (P18505 whole entry): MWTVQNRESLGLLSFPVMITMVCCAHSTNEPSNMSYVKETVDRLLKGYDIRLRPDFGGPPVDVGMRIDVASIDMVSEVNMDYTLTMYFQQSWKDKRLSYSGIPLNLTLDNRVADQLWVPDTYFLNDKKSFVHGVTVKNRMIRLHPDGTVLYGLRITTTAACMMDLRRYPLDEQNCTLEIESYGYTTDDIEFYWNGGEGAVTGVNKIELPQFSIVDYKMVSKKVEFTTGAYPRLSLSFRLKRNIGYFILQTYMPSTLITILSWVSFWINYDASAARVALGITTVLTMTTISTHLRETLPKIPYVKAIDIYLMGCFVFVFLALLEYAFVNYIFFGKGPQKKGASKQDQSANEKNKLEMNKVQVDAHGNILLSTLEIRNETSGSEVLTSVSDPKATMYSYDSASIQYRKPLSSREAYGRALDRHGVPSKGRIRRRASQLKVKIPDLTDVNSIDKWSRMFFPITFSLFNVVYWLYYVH
T2 sequence (P47869 whole entry): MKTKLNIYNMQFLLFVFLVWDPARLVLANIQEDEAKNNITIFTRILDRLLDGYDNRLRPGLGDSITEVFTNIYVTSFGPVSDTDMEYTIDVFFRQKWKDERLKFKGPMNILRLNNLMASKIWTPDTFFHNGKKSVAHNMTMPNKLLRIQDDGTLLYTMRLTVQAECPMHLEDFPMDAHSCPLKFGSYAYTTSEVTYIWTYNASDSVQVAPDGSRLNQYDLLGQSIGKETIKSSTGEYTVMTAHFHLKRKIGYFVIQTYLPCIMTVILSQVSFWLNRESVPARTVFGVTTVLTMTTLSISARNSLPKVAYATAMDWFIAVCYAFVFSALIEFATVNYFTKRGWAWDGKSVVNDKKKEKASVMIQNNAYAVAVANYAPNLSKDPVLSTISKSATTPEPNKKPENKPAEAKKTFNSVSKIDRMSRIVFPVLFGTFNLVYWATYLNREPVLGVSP

[18] = Solubility of the compound in 45% HPbetaCD; type: physicochemical
[19] = organism: Mus musculus; assay: Anxiolytic activity in mouse assessed as increase in time spent in open arm by elevated plus maze test; type: functional; details: read-out: MED
Outline: (§3)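 Mice were dosed orally. Anxiolytic activity was tested in the elevated plus maze and reported as minimum effective dose. Anticonvulsant activity was tested against pentylenetetrazole-induced seizures and reported as ED50. Therapeutic indices were given for the anxiolytic and anticonvulsant read-outs against a preliminary mouse safety measure.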

[20] = system: Mus musculus; assay: Anticonvulsant activity in PTZ induced mouse administered orally; type: functional; details: route po; outline: as §3
[21] = Therapeutic index, ratio of AD50 for mouse to MED for anxiolytic activity in mouse assessed as increase in time spent in open arm by elevated plus maze test; type: toxicity; details: read-out: TI; outline: as §3
[22] = Therapeutic index, ratio of AD50 for mouse to ED50 for anticonvulsant activity in PTZ induced mouse administered orally; type: toxicity; details: in vivo, route po, read-out: TI; outline: as §3
[23] = Oral availability in rat 3 mg/kg, po; type: ADME, organism-based; details: in vivo
Outline: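 Rat oral bioavailability from dosing at 3 mg/kg p.o. and 1 mg/kg i.v.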

## C[C@@]1(O)CC[C@H]2[C@H](CC[C@@H]3[C@@H]2CC[C@]2(C)[C@@H](C(=O)Cn4nccn4)CC[C@@H]32)C1
[1]
  concentration at 0.5 h: 773 ng/g
[2]
  concentration at 0.5 h: 1960 ng/g
[3]
  concentration at 0.5 h: 1690 ng/mL
[4]
  concentration at 0.5 h: 87 ng/g
[5]
  concentration at 0.5 h: 87 ng/mL
[6]
  concentration at 0.5 h: 703 ng/mL
[7]
  Activity: 20%
[8]
  Activity: 30%
[9]
  Activity: 40%
[10]
  Activity: 90%

## C=C(C)CC[C@@H](C)[C@H]1CC[C@H]2[C@@H]3C[C@@H](O)[C@@]4(O)C[C@H](O)CC[C@]4(CO)[C@H]3CC[C@]12C
[11]
  Activity: 30%
[12]
  IC50: 10.3 µM
[13]; Rattus norvegicus, Sprague-Dawley, Cortical neurone
  IC50: 7.8 µM
[13]; cortical neurone
  IC50: 10.3 µM

## CC(=O)[C@H]1CC[C@H]2[C@@H]3CC[C@H]4C[C@](C)(O)CC[C@]4(C)[C@H]3CC[C@]12C [GANAXOLONE]
[14]
  ED50: 1.5 mg/kg
[15]
  fold change (FC): 3.47
[16]
  EC50: 0.2 µM
[17]
  EC50: 0.1 µM
[18]
  solubility: 20 mM (≈ 6.65 mg/mL)
[19]
  minimal effective dose: 20 mg/kg
[20]
  ED50: 23 mg/kg
[21]
  selectivity ratio: 3.3
[22]
  selectivity ratio: 3

## C[C@@]1(O)CC[C@@]2(C)[C@@H](CC[C@@H]3[C@@H]2CC[C@]2(C)[C@@H](c4cc(CO)on4)CC[C@@H]32)C1
[16]
  EC50: 1.2 µM
[17]
  EC50: 0.2 µM
[18]
  solubility: 52 mM (≈ 20.2 mg/mL)
[23]
  bioavailability: 77%
[19]
  minimal effective dose: ≤ 0.3 mg/kg
[20]
  ED50: 6 mg/kg
[21]
  selectivity ratio: ≥ 127
[22]
  selectivity ratio: 6
